Measured values as given in ChEMBL document CHEMBL1240362, “Intrapulmonary pharmacokinetics of S-013420, a novel bicyclolide antibacterial, in healthy Japanese subjects” (Antimicrob Agents Chemother, 2010).
Converted amounts (≈) assume the structure as drawn.

Columns and labels:
[1] = Plasma concentration in healthy human at […], po after 10 hrs; format: ADME, organism-based; parameters: route oral
Outline: (§1)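 Healthy nonsmoking Japanese men, 20-45 y, given one oral 400 mg suspension dose. Blood drawn at 0-72 h, spun at 1,600 × g for 10 min at 4°C, plasma kept at −20°C. Drug measured by validated LC/MS/MS, linear 0.005-5 μg/ml. Values are mean ± SD, n = 28. Cmax, Tmax and t1/2,z are model-independent; AUC0-24 by trapezoidal method.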

Homo sapiens [2] = test: Toxicity in healthy human assessed as eosinophil count in bronchoalveolar fluid at […], po administered as single dose after 2 hrs; format: organism-based, Lung; parameters: route oral; settings: in vivo
Outline: (§2)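 Healthy Japanese male never-smokers, aged 20 to 45 years with normal BMI, got one open-label oral 400 mg suspension dose. Four subjects per time group had one fiber-optic bronchoscopic BAL at the assigned post-dose time. The first aliquot was discarded and the last three were pooled. BAL fluid was held on ice and spun at 400 × g for 5 min at 4°C. Pellet cells were counted by hemocytometer, with a differential count on a stained cytocentrifuge preparation.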

[3] = Ratio of AUC (0 to 24 hrs) in […] healthy epithelial lining fluid to MIC90 for erythromycin-susceptible Staphylococcus aureus; format: functional
[4] = AUC (0 to 24 hrs) in alveolar macrophages of healthy human at 400 mg, po administered as single dose by linear trapezoidal method
[5] = Ratio of drug level in epithelial lining fluid to plasma in healthy human at 400 mg, po administered as single dose after 10 hrs
Homo sapiens [6] = test: Toxicity in healthy human assessed as eosinophil count in bronchoalveolar fluid at 400 mg, po administered as single dose after 8 hrs; settings: in vivo
Homo sapiens [7] = test: Toxicity in healthy human assessed as other cellular fractions in bronchoalveolar fluid at 400 mg, po administered as single dose after 2 hrs; settings: in vivo
[8] = Ratio of AUC (0 to 24 hrs) in plasma of healthy human to MIC90 for Moraxella catarrhalis; format: functional
Homo sapiens [9] = test: Toxicity in healthy human assessed as alveolar macrophage count in bronchoalveolar fluid at 400 mg, po administered as single dose after 6 hrs; settings: in vivo
[10] = Plasma concentration in healthy human at […], po after 6 hrs; format: ADME, organism-based; parameters: route oral; outline: as §1
Homo sapiens [11] = test: Toxicity in healthy human assessed as neutrophil count in bronchoalveolar fluid at […], po administered as single dose after 12 hrs; format: organism-based, Lung; parameters: route oral; settings: in vivo; outline: as §2
Homo sapiens [12] = test: Toxicity in healthy human assessed as lymphocytes count in bronchoalveolar fluid at […], po administered as single dose after 10 hrs; format: organism-based, Lung; parameters: route oral; settings: in vivo; outline: as §2
Homo sapiens [13] = test: Toxicity in healthy human assessed as neutrophil count in bronchoalveolar fluid at […], po administered as single dose after 8 hrs; format: organism-based, Lung; parameters: route oral; settings: in vivo; outline: as §2
[14] = Drug level in alveolar macrophages of healthy human at […], po administered as single dose after 10 hrs; format: ADME, organism-based, Macrophage; parameters: route oral; settings: read-out: Drug uptake
Outline: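 One oral 400 mg suspension dose; four volunteers lavaged at each time (2-24 h). Cell pellet from the pooled 2nd-4th aspirates was counted (hemocytometer, stained cytospin differential). Drug in cell suspension measured by HPLC, divided by AM volume assuming 2.42 μl/10^6 cells. Cmax and Tmax are model-independent, based on mean concentrations at each time.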

[15] = Cmax in plasma of healthy human at 400 mg, po administered as single dose
Homo sapiens [16] = test: Toxicity in healthy human assessed as eosinophil count in bronchoalveolar fluid at 400 mg, po administered as single dose after 6 hrs; settings: in vivo
Streptococcus pyogenes = test: Antimicrobial activity against Streptococcus pyogenes; format: functional
Moraxella catarrhalis = test: Antimicrobial activity against Moraxella catarrhalis; format: functional
Homo sapiens [17] = test: Toxicity in healthy human assessed as eosinophil count in bronchoalveolar fluid at 400 mg, po administered as single dose after 4 hrs; settings: in vivo
Homo sapiens [18] = test: Toxicity in healthy human assessed as other cellular fractions in bronchoalveolar fluid at […], po administered as single dose after 12 hrs; format: organism-based, Lung; parameters: route oral; settings: in vivo; outline: as §2
Staphylococcus aureus = test: Antimicrobial activity against erythromycin-susceptible Staphylococcus aureus; format: functional

CC[C@H]1OC(=O)[C@H](C)C(=O)[C@H](C)[C@@H](O[C@@H]2O[C@H](C)C[C@H](N(C)C)[C@H]2O)[C@@]2(C)C[C@@H](C)/C(=N\C(C)=O)[C@H](C)[C@@H](OC/C(=N\OCc3ccc(-n4cccn4)nc3)CO2)[C@]1(C)O [MODITHROMYCIN]
concentration at 10 h [1]: 429 ng/mL
Activity (Homo sapiens [2]): 0%
RatioAUC/MIC [3]: 849.6
AUC(0-t) at 24 h [4]: 2560 µg·h/mL
Kp at 10 h [5]: 23.2
Activity (Homo sapiens [6]): 0.3%
Activity (Homo sapiens [7]): 0%
RatioAUC/MIC [8]: 20.9
Activity (Homo sapiens [9]): 86.9%
concentration at 6 h [10]: 540 ng/mL
Activity (Homo sapiens [11]): 0%
Activity (Homo sapiens [12]): 13.6%
Activity (Homo sapiens [13]): 0.1%
concentration at 10 h [14]: 108000 ng/mL
Cmax [15]: 687 ng/mL
Activity (Homo sapiens [16]): 0%
MIC90 (Streptococcus pyogenes): ≤ 0.063 µg/mL
MIC90 (Moraxella catarrhalis): 0.5 µg/mL (≈ 0.595 µM)
Activity (Homo sapiens [17]): 0.1%
Activity (Homo sapiens [18]): 0%
MIC90 (Staphylococcus aureus): 0.25 µg/mL (≈ 0.297 µM)
